Source: the EternaBench riboswitch data

Experiments:
MS2 coat protein [1] = experiment: apparent Kd, MS2 coat protein; higher = weaker binding; RNA-MaP array; tryptophan 2.4 mM where present
Method in brief: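 On Illumina sequencing-chip clusters, designs were transcribed by stalled E. coli RNA polymerase and titrated with SNAP-549-labelled MS2 coat protein (0.7 or 1.5 nM, doubling to 3 µM), without and then with constant ligand, in 100 mM Tris-HCl pH 7.5, 80 mM KCl, 4 mM MgCl2, BSA, DTT, yeast tRNA and Tween-20. Apparent Kd is the median of filtered per-cluster curve fits to green signal normalised to red-channel RNA signal and control-cluster median Fmax.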

MS2 coat protein [2] = experiment: apparent Kd, MS2 coat protein; higher = weaker binding; RNA-MaP array
Method in brief: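 On an Illumina sequencing chip, sequenced DNA templates served for transcription of the designed RNAs, which were then bound at room temperature by fluorescently labeled MS2 coat protein at 1.5 nM to 3 μM, with or without input ligand. Apparent Kd is the median of the fits to each cluster's binding curve. Only designs measured on at least 10 clusters were kept.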

[3] = designed as: OFF switch for tryptophan, no ligand
[4] = ligand present: tryptophan, designed as: OFF switch for tryptophan
[5] = designed as: ON switch for tryptophan, no ligand
[6] = ligand present: tryptophan, designed as: ON switch for tryptophan
[7] = designed as: OFF switch for flavin mononucleotide, no ligand
[8] = ligand present: flavin mononucleotide, designed as: OFF switch for flavin mononucleotide
[9] = designed as: ON switch for theophylline, no ligand
[10] = ligand present: theophylline, designed as: ON switch for theophylline
[11] = designed as: ON switch for flavin mononucleotide, no ligand
[12] = ligand present: flavin mononucleotide, designed as: ON switch for flavin mononucleotide
[13] = designed as: OFF switch for theophylline, no ligand
[14] = ligand present: theophylline, designed as: OFF switch for theophylline

Row | Sequence | apparent Kd (MS2 coat protein [2]; [7]) | apparent Kd (MS2 coat protein [2]; [8]) | further results
1 | AGCAUCUAGUCGGCCGCCACUCUUAUUACAUGAGGAUCACCCAUGUUUAAUUCAUGGUUAUAUUUGAGGACCGGGACAUUUGCAU | – | – | apparent Kd (MS2 coat protein [1]; [3]): 61.7 nM; apparent Kd (MS2 coat protein [1]; [4]): 55.8 nM
2 | GCAUCCUAGUCGGCCGCCACUGCAUGUAGUUUUGCUACAUGGAAACAUGAGGAUCACCCAUGUAGCAGGACCGGGACUAGGAUGC | – | – | apparent Kd (MS2 coat protein [1]; [5]): 27.5 nM; apparent Kd (MS2 coat protein [1]; [6]): 11.5 nM
3 | AUUUAUUAGACGGCCGCCACUUGAAAGCGACCUCAUAAAUGGGAACAUGAGGAUCACCCAUGUAAGAGGACCGGGUCUAGUAGAU | – | – | apparent Kd (MS2 coat protein [1]; [5]): 104 nM; apparent Kd (MS2 coat protein [1]; [6]): 300 nM
4 | GGAUUCGGCACGGCCGCCACUGCGGUGGUGUGACAUGAGGAUCACCCAUGUUGUCAUGCGGCCCUUAGGACCGGGUGGCGUUUCC | – | – | apparent Kd (MS2 coat protein [1]; [3]): 49.7 nM; apparent Kd (MS2 coat protein [1]; [4]): 63.7 nM
5 | AUUCAUGAAAACAUGACAUGAGGAUCACUCCGAGGACCGGUACGGCCGCCACUCGCGAGGAGGCACAUGAGGAUCACCCAUGUUA | – | – | apparent Kd (MS2 coat protein [1]; [5]): 114 nM; apparent Kd (MS2 coat protein [1]; [6]): 82.8 nM
6 | AAUAGUUCUGGAGGAUAUUGUACAUGAGGAUCACCCAUGUUAUCUACUGCUAUGGUUGACCUGCGCAAGAAGGCCACGUUCCUG | 12.6 nM | 20.5 nM | –
7 | AGGCGGGUAGGAUAUACCUUGUUCCUAGUAUCCAGUCGAGGACAUGAGGAUCACCCAUGUAGAAGGACCCAUUC | 30.9 nM | 36.5 nM | –
8 | GCAAAGUAAGAAGGAUAUGCGUCCGGUGAACAACAACGCGAUCGAACAUGAGGAUCACCCAUGUCGCAGAAGGUCUGAGAAUUC | 27.4 nM | 40.3 nM | –
9 | AAUCCAAGAAAUGAUACCAGUCCCACUCAGGACAUGAGGAUCACCCAUGUAAUACAGGGAGACCCUUGGCAGCAUCGAAUAAACA | – | – | apparent Kd (MS2 coat protein [2]; [9]): 432 nM; apparent Kd (MS2 coat protein [2]; [10]): 82.7 nM
10 | AUGUUCGAACAUGAGGAUCACCCAUGUGAACCUCAUAAACGUAGAAGGCGACCGAGUUUAUGGGUCGAGGAUAUACCUCGAGAA | 334 nM | 554 nM | –
11 | GAAGCUCGCGAUGAUACCAGCUCGACUGAUAACAUGAGGAUCACCCAUGUUGUGCGCCCUAGCCCUUGGCAGCAUGACAUAUUCG | – | – | apparent Kd (MS2 coat protein [2]; [9]): 110 nM; apparent Kd (MS2 coat protein [2]; [10]): 71.1 nM
12 | AAACACUCAUAAGGAUAUGCAGCGCUUAGACAUGAGGAUCACCCAUGUGAUGCAGGGAAGUCCCGGCAGAAGGUAAGUAAGUAC | – | – | apparent Kd (MS2 coat protein [2]; [11]): 14.4 nM; apparent Kd (MS2 coat protein [2]; [12]): 13 nM
13 | UAGAAGAACAUGCGGGCUCCGGACGGUGAUACCAGAUCGAAAAGGAUCCCUUGGCAGCACUGCACAUGAGGAUCACCCAUGUGCA | – | – | apparent Kd (MS2 coat protein [2]; [13]): 9.2 nM; apparent Kd (MS2 coat protein [2]; [14]): 15.8 nM
14 | AAUCAUAAUAAAGGAUAUACAACACAACAGGUGGUAGAAGGAUAUGGAGAUGGAACACACAUGAGGAUCACCCAUGUAAAUAGC | – | – | apparent Kd (MS2 coat protein [2]; [11]): 13 nM; apparent Kd (MS2 coat protein [2]; [12]): 9.95 nM
15 | CCAAGCAUAAUAGAUACCAGUCGUAUACCUCCAACAUGAGGAUCACCCAUGUGCUCAGUUGACCCUUGGCAGCUAUGCCUAUAGA | – | – | apparent Kd (MS2 coat protein [2]; [9]): 39.6 nM; apparent Kd (MS2 coat protein [2]; [10]): 25.8 nM
16 | CAUUAAACAGCAGGAUAUACUAGUGUGAUACUGGUAGAAGGGCUCCUCACCCACAUGAGGAUCACCCAUGUGACAUCUACCUUA | – | – | apparent Kd (MS2 coat protein [2]; [11]): 314 nM; apparent Kd (MS2 coat protein [2]; [12]): 146 nM
17 | CUCCCACUAUCUGAUACCAGAGGAUAAACGUAGACUGGGAACAUGAGGAUCACCCAUGUCCUCCCUUGGCAGCAGGACUUAUCUC | – | – | apparent Kd (MS2 coat protein [2]; [13]): 21.9 nM; apparent Kd (MS2 coat protein [2]; [14]): 38.3 nM
18 | AUGAUCAUAGUAAGGAUAUCCGGACCAAUAGCAAAGGAGAAGGUACAUGAGGAUCACCCAUGUUUAUUAAUACU | 9.11 nM | 9.98 nM | –
19 | CCAAGAGUACUAGGAUAUUCCGGCCACGCACAUGAGGAUCACCCAUGUGAGACUCUCAGACGGUCGAAGAAGGAGUUGCAGGCU | 34.8 nM | 30.9 nM | –
20 | AUCAGUCUAGAAGGAUAUCAGCCCGAAGCCGAGUGAGAAGGUCUAGACAUGAGGAUCACCCAUGUCACAGCAACUAUCAAGAAC | 9.74 nM | 19.1 nM | –
21 | GGGUGACAUGAGGAUCACCCAUGUCAGGAUAUGGACUCGAAAUUAGGUAUGAAUCACGCCAGAAGGGACCGGGC | 55 nM | 44 nM | –
22 | GCCCAUUAAGACAUGAGGAUCACCCAUGUCACCGGGUAUGCCAGAAGGCUCUUAUAGAAGUAACGAGAGGAUAUGGGUGCUACU | – | – | apparent Kd (MS2 coat protein [2]; [11]): 23.3 nM; apparent Kd (MS2 coat protein [2]; [12]): 13.8 nM
23 | ACAUGAGGAUCACCCAUGUACCAAGAACAUUGAUGCCUCCGAGAGGAUAUUUGCGGUAUAACACUAAAGAAGGCUCUACAAGUA | 7.95 nM | 7.31 nM | –

Row | Sequence | apparent Kd (MS2 coat protein [2]; [7]) | apparent Kd (MS2 coat protein [2]; [8]) | further results
24 | AUUAGCAUCCAAGGAUAUCAGUUGGCCCGCAGGUGAGAAGGUGGAUUCUGGGCGCCGCGUGGGACACAUGAGGAUCACCCAUGU | 30.3 nM | 26 nM | –
25 | ACACAUGAGGAUCACCCAUGUAGAUAUGGGCUCACUAUCACUAGAAGGACUUUGCUCUCUUGGAAGUAGGAUAUAGUACGCUGG | 163 nM | 134 nM | –
26 | CUAGGUCAGCUAGGAUAUACUUCUUGCAUGGAUGUAGAAGGAGCGAUAAGAUCUACAUGAGGAUCACCCAUGUUACUUAGGGUG | 290 nM | 131 nM | –
27 | AUGCUUAAAAUGCUCAAACAUGAGGAUCACCCAUGUGAGGUCAAGGAUAUUAUUUAACUUGUUUAUAAGAAGGUGACCGAAUGA | – | – | apparent Kd (MS2 coat protein [2]; [11]): 61.1 nM; apparent Kd (MS2 coat protein [2]; [12]): 18.7 nM
28 | GAUAAGGAAGGAUAUACAAAGGAACAAAUACACAUUCUAAAACAUGAGGAUCACCCAUGUAGAAGGACCAACAA | 6.97 nM | 6.83 nM | –
29 | UAAGCACAUGAGGAUCACCCAUGUGAGGAUAUGAGUGUCGGUCGAGAAGAGCGUCCAAUCAGAAGGCACAGGAU | 12.9 nM | 11.6 nM | –
30 | AGUCAAGAGUAGAAGGGUGGAAAUUCGGUCGACACAGGAUAUACUUCAGGAGCCAGAAGACAAUAACAUGAGGAUCACCCAUGU | – | – | apparent Kd (MS2 coat protein [2]; [11]): 14.1 nM; apparent Kd (MS2 coat protein [2]; [12]): 9.27 nM
31 | UUGAGACAACACCCAACAUGAGGAUCACCCAUGUCACCGAGAGAGGAUAUGCACGAGUAGGUCCAGCAGAAGGCUCUAUGUCAA | – | – | apparent Kd (MS2 coat protein [2]; [11]): 115 nM; apparent Kd (MS2 coat protein [2]; [12]): 15.9 nM
32 | GACUACCAGGAAGGAUAUGCCUAUAACUGAAAGACAUGAGGAUCACCCAUGUAUUGGGCGAACCUGCAGAAGGUCCGACUAGAC | 40.6 nM | 41.2 nM | –
33 | GCCAGUGUCUAGGAUAUCACGCCGCGUUGCAGGUGAGAAGGAGACACAUGAGGAUCACCCAUGUGUCCGAUAGG | 7.12 nM | 9.49 nM | –
34 | AAGCUGGAGAAUACAUGAGGAUCACCCAUGUGGCUUCAUGCCUAGGAUAUUAGUGUGCAGAACUGUAAGAAGGAGGAUCUUUAA | 10.3 nM | 8.56 nM | –
35 | UCAGCUAGACAGGAUAUAGAGAAUCAAGAACAGCUAGAAGGGUCAACAUGAGGAUCACCCAUGUGGUGGUACUG | 477 nM | 445 nM | –
36 | CGCCCAGUUACGGCCGCCACUUCGAUGGCAAAUGUCGAGCCUCCACAUGAGGAUCACCCAUGUCGAAGGACCGGGUACUGCUUGC | – | – | apparent Kd (MS2 coat protein [2]; [5]): 31.9 nM; apparent Kd (MS2 coat protein [2]; [6]): 110 nM
37 | UCGUCGCUUCAGAAGGACAGACAAUCGUGCACUGUAGGAUAUGAGACGCGACAUGAGGAUCACCCAUGUGAACGGUUCGUAUAA | 25.1 nM | 53 nM | –
38 | CGACGUCACGUGAGGAUAUGAUUGCUGCAAAUCAGUCAGAAGGCACAUGAGGAUCACCCAUGUCACCAAUACGA | 7.15 nM | 10.3 nM | –
39 | CAACAUGAGGAUCACCCAUGUGGAGGUCCCGUUACCGGCGGAUAGGAUAUGGAACGCAGCGAAAACCAGAAGGAUCUAUAGGAC | – | 112 nM | –
40 | CUCGUCAACUCGGCCGCCACUGACGUGUGGUCAGGCCUGUAGAAACACAUGAGGAUCACCCAUGUCAGGACCGGGAGCUUUAUUA | – | – | apparent Kd (MS2 coat protein [2]; [3]): 46.9 nM; apparent Kd (MS2 coat protein [2]; [4]): 58.2 nM
41 | AUUGAGACCUAGAAGGCGAAAACAUGAGGAUCACCCAUGUAGAUAACACCUACAUGAGCGAAAUACGAGGAUAUAGGAAAACUC | 356 nM | 351 nM | –
42 | GCACGACAUGAGGAUCACCCAUGUGAGGAUAUACUACAUCAGGAACACGCUAUGCACGGUAGAAGGCACGGGAG | 16.4 nM | 15.6 nM | –
43 | CUAACCACAAUAGGAUAUCGGGCUCGUUUCAUUGCUGCAAAACAUGAGGAUCACCCAUGUCCGUCCGAGAAGGAUUGUAAGAAU | – | – | apparent Kd (MS2 coat protein [2]; [11]): 92.1 nM; apparent Kd (MS2 coat protein [2]; [12]): 14.8 nM
44 | UCAUUUUUCACGGCCGCCACUUCAAGGUCCUGAGGCUGGGCAACACAUGAGGAUCACCCAUGUCGAAGGACCGGGUGAAGCUACC | – | – | apparent Kd (MS2 coat protein [2]; [5]): 114 nM; apparent Kd (MS2 coat protein [2]; [6]): 183 nM
45 | ACCAACCACACCCUUCACUGUUUUCGCCGCCGAGGACCGGUACGGCCGCCACUCGUACAAAGACAUGAGGAUCACCCAUGUGCCU | – | – | apparent Kd (MS2 coat protein [2]; [3]): 14.5 nM; apparent Kd (MS2 coat protein [2]; [4]): 21.4 nM
